Assay results: PubChem BioAssay
Active and inactive are the calls of the source.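 The calls were made as follows, unless noted: active = viability at or below 30% in both replicate assays; inconclusive = viability at or below 30% in just one of the two assays; inactive = the rest.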

What was measured:
[1] = target: Pantothenate synthetase (Mycobacterium tuberculosis (strain ATCC 25618 / H37Rv)) (UniProt P9WIL5); assay: Coupled enzyme confirmation of inhibitors against recombinant Mtb PanC (AID 375; call rule not given here;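 also: 0% = full reaction with vehicle and 100% = no enzyme background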); conditions: coupled enzyme assay; at 10 µM, stronger effect = higher value
[2] = Her2 expression decrease, cell viability multiplex – SKBR3 breast tumor cells, AlphaScreen, ATP viability, primary screen (AID 461;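 active = Her2 level under about 52% in both replicate screens, with viability over 70% of control, limit read from the data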;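 as to Her2 level: lower value means less Her2 protein in the cells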;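 as to viability: percent of carrier control wells set as 100% viability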); conditions: SKBR3 Her2 protein level, 18-24 h, measured here: SKBR3 viability, ATP luminescence, at 10 µM
[3] = target: Receptor tyrosine-protein kinase erbB-2 (Homo sapiens) (UniProt P04626); assay: as above; conditions: 18-24 h, at 10 µM, stronger effect = lower value
[4] = reduced viability of SK-BR-3 breast cancer cells – cell-based, 24 h, human, pilot screen (AID 572;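 active = viability at or below 10% of carrier control in both of two separate runs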;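 also: compound exposure lasted between 18 and 24 h rather than exactly 24 h; 100% = carrier-treated control wells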); conditions: SK-BR-3 viability, CellTiter-Glo luminescence, at 10 µM, stronger effect = lower value
[5] = HUVEC growth inhibition – cell-based, human, primary screen (AID 575); conditions: HUVEC proliferation, CellTiter-Glo luminescence, 72 h; at 10 µM; stronger effect = lower value;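 also: 100% = median of untreated cell wells with 0.1% DMSO on each plate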
Method in brief: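 Material: primary human umbilical vein endothelial cells / Schedule: 72 h exposure, 37 °C, 5% CO2, 30 min RT equilibration / Signal: ATP-based CellTiter-Glo luminescent read / Read-out basis: percent of median DMSO-control luminescence / Control set: 32 DMSO-only cell-control wells (high), 32 MePR drug-control wells (low) per plate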

[6] = H69AR cell proliferation blockers – human, duplicate replicates, primary screen (AID 580;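 active = viability at or under a set limit in both replicates, limit being median viability minus 3 SD, cut at about 48% in these data, passing the limit was not always enough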;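 also: 100% = mean luminescence of untreated wells and 0% = no signal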); conditions: H69AR lung tumor cells viability, ATP luminescence, 72 h; at 10 µM; stronger effect = lower value
[7] = MRP1 drug-resistance reversers in H69AR cells – cell-based, doxorubicin co-treatment, pilot screen (AID 601;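 active = viability loss from added drug above about 55%, and viability with drug at most 40%, in both replicates, limit read from the data, passing the limit was not always enough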); conditions: CellTiter-Glo, 72 h, at 10 µM; for differential viability (reversal): stronger effect = higher value
[8] = yeast transport mutant growth inhibition pilot in 384-well plates, post-Golgi transport modulator project (AID 636; in the data active = inhibition above about 31%); conditions: absorbance 615 nm, about 18 h, stronger effect = higher value
[9] = growth suppression of yeast trafficking mutant, preliminary HTS, modulators of trafficking downstream of Golgi apparatus project, 1536-format plate, OD 615 nm (AID 637; in the data active = inhibition above about 30%); conditions: yeast transport mutant growth, absorbance 615 nm, 18 h; stronger effect = higher value
[10] = H69AR cells + 2 uM doxorubicin, measured here: viability with 2 uM doxorubicin, stronger effect = lower value
[11] = H69AR cells, compound alone cytotoxicity

Receptor tyrosine-protein kinase erbB-2 (Homo sapiens), sequence (P04626 whole entry, looked up): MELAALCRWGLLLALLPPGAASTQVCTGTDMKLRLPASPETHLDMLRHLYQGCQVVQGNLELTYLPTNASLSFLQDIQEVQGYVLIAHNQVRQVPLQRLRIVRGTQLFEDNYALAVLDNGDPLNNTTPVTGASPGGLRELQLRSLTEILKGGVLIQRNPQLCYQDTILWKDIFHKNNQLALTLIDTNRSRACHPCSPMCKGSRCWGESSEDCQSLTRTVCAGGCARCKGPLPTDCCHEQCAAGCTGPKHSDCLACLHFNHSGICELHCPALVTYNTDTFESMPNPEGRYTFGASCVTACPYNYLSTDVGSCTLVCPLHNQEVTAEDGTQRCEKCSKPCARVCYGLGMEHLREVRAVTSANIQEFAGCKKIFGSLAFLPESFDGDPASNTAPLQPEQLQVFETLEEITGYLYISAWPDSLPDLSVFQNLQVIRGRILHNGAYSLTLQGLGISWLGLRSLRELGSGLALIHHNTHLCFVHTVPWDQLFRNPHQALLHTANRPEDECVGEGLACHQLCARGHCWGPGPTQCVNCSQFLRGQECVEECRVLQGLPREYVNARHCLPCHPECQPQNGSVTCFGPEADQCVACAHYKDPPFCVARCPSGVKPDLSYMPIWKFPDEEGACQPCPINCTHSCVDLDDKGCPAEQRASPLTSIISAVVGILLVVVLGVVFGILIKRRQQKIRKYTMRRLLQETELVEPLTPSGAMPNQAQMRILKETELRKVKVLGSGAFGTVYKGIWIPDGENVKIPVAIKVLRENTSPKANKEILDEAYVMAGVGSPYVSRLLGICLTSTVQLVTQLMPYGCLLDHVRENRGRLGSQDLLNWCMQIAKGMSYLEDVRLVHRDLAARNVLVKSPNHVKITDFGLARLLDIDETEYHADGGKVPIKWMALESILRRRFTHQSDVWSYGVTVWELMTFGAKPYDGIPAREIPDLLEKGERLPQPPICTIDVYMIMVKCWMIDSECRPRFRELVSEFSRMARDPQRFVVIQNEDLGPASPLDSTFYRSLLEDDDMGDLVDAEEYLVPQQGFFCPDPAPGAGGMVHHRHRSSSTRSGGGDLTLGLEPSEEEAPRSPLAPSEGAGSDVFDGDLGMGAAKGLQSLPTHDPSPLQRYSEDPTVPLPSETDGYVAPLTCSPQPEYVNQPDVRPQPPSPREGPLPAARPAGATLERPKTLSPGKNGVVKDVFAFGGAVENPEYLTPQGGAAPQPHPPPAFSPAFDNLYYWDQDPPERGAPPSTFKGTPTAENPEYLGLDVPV
Pantothenate synthetase (Mycobacterium tuberculosis (strain ATCC 25618 / H37Rv)), sequence (P9WIL5 whole entry, looked up): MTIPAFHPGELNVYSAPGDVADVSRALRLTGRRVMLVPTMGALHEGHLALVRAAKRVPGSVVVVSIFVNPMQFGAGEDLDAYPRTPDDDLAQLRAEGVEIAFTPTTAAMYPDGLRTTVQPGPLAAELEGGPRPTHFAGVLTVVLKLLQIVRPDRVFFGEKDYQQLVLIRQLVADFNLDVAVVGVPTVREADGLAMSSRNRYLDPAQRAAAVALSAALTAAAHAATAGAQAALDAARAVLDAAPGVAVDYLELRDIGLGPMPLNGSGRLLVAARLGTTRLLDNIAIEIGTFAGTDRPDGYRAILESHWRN

SMILES | inhibition [1] | viability [2] | Her2 level [3] | viability [4] | viability [5] | viability [6] | differential viability (reversal) ([7]; H69AR cells + 2 uM doxorubicin) | viability [7, 10] | viability [7, 11] | inhibition [8] | inhibition [9]
CC(C)OC(=O)c1c(N)n(CC2CCCO2)c2nc3ccccc3nc12 (stereo not given) | 5% (inactive) | 86.5% | 92.5% (inactive) | 86.5% (inactive) | 102% (inactive) | 94.7% (inactive) | 4.96% (inactive) | 89.7% | 94.7% | -1.58% (inactive) | -3.17% (inactive)
CC1=C(C(=O)OC(C)C)[C@]2(C(=O)N(CC(N)=O)c3ccccc32)C(C#N)=C(N)O1 | 3% (inactive) | 92% | 85.5% (inactive) | 92% (inactive) | 110% (inactive) | 113% (inactive) | 15.5% (inactive) | 97.5% | 113% | -6.8% (inactive) | 19.5% (inactive)
Cc1cnn(C2CCN(C)CC2)c1N | 0% (inactive) | 97% | 96.5% (inactive) | 97% (inactive) | 102% (inactive) | 104% (inactive) | 5.52% (inactive) | 98.4% | 104% | 0.14% (inactive) | -5.41% (inactive)
NC(=O)OCCSc1nnc(-c2cccc(C(N)=S)c2)o1 | 2% (inactive) | 103% | 88% (inactive) | 103% (inactive) | 108% (inactive) | 105% (inactive) | 13.7% (inactive) | 91% | 105% | -6% (inactive) | 0.65% (inactive)
O=C(c1ccc(CS(=O)(=O)c2ccccc2)o1)N1CCC2(CC1)OCCO2 | 0% (inactive) | 90% | 112% (inactive) | 90% (inactive) | 96.5% (inactive) | 85% (inactive) | -6.95% (inactive) | 92% | 85% | -2.11% (inactive) | -2.73% (inactive)
